SMILES strings stand for the structures. pIC50: −log10 of the molar value.

The test system of one series is MV4-11. Briefly: Antiproliferative activity against human MV4-11 cells assessed as reduction in cell viability measured after 96 hrs by Celltiter-Glo luminescent assay. It is filed as functional, cell-based. The following applies: MV4-11, 96 h. In short, it runs like this:
(§1)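 Cells in DMEM (A2058, MRC5) or RPMI 1640 (MV4-11), each with 10% fetal bovine serum and 1% penicillin/streptomycin. Cells were plated in 96-well plates and exposed to serially concentrated compound for 96 h, with DMSO as control. Viability was read by CellTiter-Glo luminescence and IC50 derived.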

A further series relates to MRC5. Briefly: Cytotoxicity against human MRC5 cells assessed as reduction in cell viability measured after 96 hrs by Celltiter-Glo luminescent assay. It is filed as cell-based. Conditions: MRC5, 96 h. In short, it runs like this: as §1
A general note: ATP-based viability assays read luminescence as a measure of living cells.

Series [1] in a line: Cytotoxicity against human LX2 cells assessed as inhibition of cell growth at 100 uM measured after 96 hrs by Celltiter-Glo luminescent assay. It is filed as cell-based. In a few lines: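 LX2 cells grown in DMEM with 10% fetal bovine serum and 1% penicillin/streptomycin, plated in 96-well plates. They were treated with compound at […] or DMSO control for 96 h. Viability was read by CellTiter-Glo luminescence and expressed as percent inhibition.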

Series [2] addresses Cyclin-dependent kinase 1/cyclin B1 (Homo sapiens, UniProt P06493). The class given is protein-complex assay.
The next series deals with CDK2/Cyclin A2 (Homo sapiens, UniProt P24941). Nature of the series: Inhibition of CDK2/cyclin A2 (unknown origin) using FAM-labeled peptide and ATP as substrate preincubated for 10 mins followed by substrate addition by mobility shift assay. It is filed as protein-complex assay.
The next series has as its system A2058. Briefly: Antiproliferative activity against human A2058 cells assessed as reduction in cell viability measured after 96 hrs by Celltiter-Glo luminescent assay. Conditions: A2058, 96 h. The class given is functional, cell-based. In a few lines: as §1

Chain of Cyclin-dependent kinase 1/cyclin B1 (P06493 whole entry): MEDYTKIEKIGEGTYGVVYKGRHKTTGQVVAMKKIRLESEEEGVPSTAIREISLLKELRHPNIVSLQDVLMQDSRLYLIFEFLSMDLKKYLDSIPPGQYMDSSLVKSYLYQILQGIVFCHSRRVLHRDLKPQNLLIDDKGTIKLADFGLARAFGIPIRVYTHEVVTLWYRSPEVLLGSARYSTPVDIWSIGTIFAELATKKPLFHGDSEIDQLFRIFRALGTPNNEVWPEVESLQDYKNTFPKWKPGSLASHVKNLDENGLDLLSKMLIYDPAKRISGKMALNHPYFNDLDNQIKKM
Chain of Cyclin-dependent kinase 1/cyclin B1 (P14635 whole entry, further chain): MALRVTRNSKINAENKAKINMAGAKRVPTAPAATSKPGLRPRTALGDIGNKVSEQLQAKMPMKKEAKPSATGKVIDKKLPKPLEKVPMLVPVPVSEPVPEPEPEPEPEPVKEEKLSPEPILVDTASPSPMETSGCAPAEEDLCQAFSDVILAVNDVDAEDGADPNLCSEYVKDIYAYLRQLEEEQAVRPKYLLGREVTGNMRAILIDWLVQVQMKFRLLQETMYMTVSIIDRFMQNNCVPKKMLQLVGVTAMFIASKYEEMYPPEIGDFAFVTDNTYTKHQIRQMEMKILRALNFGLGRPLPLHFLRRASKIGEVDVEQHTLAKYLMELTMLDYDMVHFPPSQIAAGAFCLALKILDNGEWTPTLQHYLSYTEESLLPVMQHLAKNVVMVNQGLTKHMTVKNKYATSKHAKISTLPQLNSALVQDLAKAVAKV

With `O=C(NC1CCNCC1)c1n[nH]cc1NC(=O)c1c(Cl)cccc1Cl` [AT-7519], the pIC50 – broadly, −log10 of the IC50, conventionally taken in molar units – in the series with MV4-11 was 6.41; in the series on MRC5, 6.37. Besides, the inhibition (commonly the drop in the measured response relative to a control, in per cent) at 96 h, 100 µM in series [1] was 39.4%.

Regarding `COc1ccc(-c2ccc(F)c(C(=O)Nc3c[nH]nc3C(=O)Nc3ccc(F)cc3)c2F)cn1`, the results for the negative-log IC50 (pIC50) (in series [2]; on CDK2/Cyclin A2) were 6.15 and 6.84, respectively.

On to `O=C(Nc1ccc(F)cc1)c1n[nH]cc1NC(=O)c1c(F)ccc(-c2ccc(F)nc2)c1F`, for which the pIC50 in series [2] was 6.56; at CDK2/Cyclin A2, 7.29; in the series with A2058 it was 5.20.

`CN1CCC(CNC(=O)c2cccc(-c3ccc(F)c(C(=O)Nc4c[nH]nc4C(=O)Nc4ccc(F)cc4)c3F)c2)CC1`: the results for the pIC50 (in series [2]; at CDK2/Cyclin A2; in the series on A2058) were 6.13, 7.09 and 5.48, respectively.

Turning to `CN1CCN(CCNC(=O)c2cccc(-c3ccc(F)c(C(=O)Nc4c[nH]nc4C(=O)Nc4ccc(F)cc4)c3F)c2)CC1`, the negative-log IC50 (pIC50) in series [2] was 6.46; at CDK2/Cyclin A2, 7.17.

For the molecule `O=C(NCCCN1CCOCC1)c1cccc(-c2ccc(F)c(C(=O)Nc3c[nH]nc3C(=O)Nc3ccc(F)cc3)c2F)c1`, the values for the pIC50 (in series [2]; on CDK2/Cyclin A2; with A2058) were 6.14, 7.14 and 6.19, respectively.

With `COC(=O)c1cccc(-c2ccc(F)c(C(=O)Nc3c[nH]nc3C(=O)Nc3ccc(F)cc3)c2F)c1`, the pIC50 in series [2] was 6.30; at CDK2/Cyclin A2, 6.68.

Consider `Cc1ccc(-c2ccc(F)c(C(=O)Nc3c[nH]nc3C(=O)Nc3ccc(F)cc3)c2F)cn1`, for which the negative logarithm of the IC50 (pIC50) in series [2] was 5.73; on CDK2/Cyclin A2, 6.79.

Regarding `NC(=O)c1cccc(-c2ccc(F)c(C(=O)Nc3c[nH]nc3C(=O)Nc3ccc(F)cc3)c2F)c1`, the pIC50 in series [2] was 7.16; at CDK2/Cyclin A2 it was 8.10; in the series with A2058, 5.70.

As for `O=C(Nc1ccc(F)cc1)c1n[nH]cc1NC(=O)c1c(F)ccc(-c2cccnc2)c1F`, the values for the negative logarithm of the IC50 (pIC50) (in series [2]; on CDK2/Cyclin A2; with A2058) were 6.51, 7.40 and 5.53, respectively.

As for `O=C(Nc1ccc(F)cc1)c1n[nH]cc1NC(=O)c1c(F)ccc(-c2cccc(CO)c2)c1F`, the pIC50 in series [2] was 6.27; on CDK2/Cyclin A2, 7.12.

Turning to `Cc1ccc(C(=O)NCCCN2CCOCC2)cc1-c1ccc(F)c(C(=O)Nc2c[nH]nc2C(=O)Nc2ccc(F)cc2)c1F`, the negative logarithm of the IC50 (pIC50) in series [2] was 5.43; on CDK2/Cyclin A2, 6.31; with A2058, 5.19.

Consider `O=C(Nc1ccc(F)cc1)c1n[nH]cc1NC(=O)c1c(F)ccc(-c2ccccc2)c1F`, for which the negative-log IC50 (pIC50) is 6.36 in series [2], 7.07 on CDK2/Cyclin A2 and 5.63 in the series with A2058.

For the molecule `O=C(Nc1ccc(F)cc1)c1n[nH]cc1NC(=O)c1c(F)cccc1F`, the results for the pIC50 (in series [2]; with A2058) were 7.85 and 6.00, respectively.

For the molecule `O=C(Nc1ccc(F)cc1)c1n[nH]cc1NC(=O)c1c(F)ccc(-c2cccc(O)c2)c1F`, the pIC50 in series [2] was 6.63; on CDK2/Cyclin A2 it was 7.59.

As for `O=C(NCCCN1CCOCC1)c1ccc(F)c(-c2ccc(F)c(C(=O)Nc3c[nH]nc3C(=O)Nc3ccc(F)cc3)c2F)c1`, the negative logarithm of the IC50 (pIC50) is 5.89 in series [2], 6.77 on CDK2/Cyclin A2 and 6.03 in the series on A2058.

As to `Nc1ccc(-c2ccc(F)c(C(=O)Nc3c[nH]nc3C(=O)Nc3ccc(F)cc3)c2F)cn1`, the negative logarithm of the IC50 (pIC50) in series [2] is 5.90; on CDK2/Cyclin A2 it was 6.92; with A2058 it was 5.07.

Consider `NS(=O)(=O)c1ccc(Nc2nc(-c3cccc(-c4ccccc4)c3)c3nc[nH]c3n2)cc1`, for which the negative logarithm of the IC50 (pIC50) in series [2] was under 3.70; at CDK2/Cyclin A2 it was 6.27; with A2058, under 4.00.

Source of the values: ChEMBL document CHEMBL4732230, “Design, synthesis, and biological evaluation of 4-benzoylamino-1H-pyrazole-3-carboxamide derivatives as potent CDK2 inhibitors” (Eur J Med Chem, 2021).
